HSP90 refold inh – HSP90 refolding inhibition in rabbit reticulocyte lysate. luciferase refolding luminescence, 3 h. inhibition, % at 5.6 µM. actives 0.91% (n = 290,000). AID 1789;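 active = inhibition above the screen-wide mean plus 3 SD, computed separately per campaign, cut at about 16% in these data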;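 note: 0% = DMSO wells and 100% = 60 µM geldanamycin wells; inhibitors lower the luminescence because luciferase stays unfolded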
FLuc act counter – firefly luciferase counter-screen for stimulation assays. P08659. ATPlite luciferase biochemical, luminescence, 10 min; 0 = ATP-free wells, 1 = DMSO control. activation factor at 10 µM. 200,000 tested, under 10 active;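 active = luciferase activation factor, scaled between plate controls, of at least 2 with compound at 10 µM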
Target sequence (P08659 whole entry, looked up): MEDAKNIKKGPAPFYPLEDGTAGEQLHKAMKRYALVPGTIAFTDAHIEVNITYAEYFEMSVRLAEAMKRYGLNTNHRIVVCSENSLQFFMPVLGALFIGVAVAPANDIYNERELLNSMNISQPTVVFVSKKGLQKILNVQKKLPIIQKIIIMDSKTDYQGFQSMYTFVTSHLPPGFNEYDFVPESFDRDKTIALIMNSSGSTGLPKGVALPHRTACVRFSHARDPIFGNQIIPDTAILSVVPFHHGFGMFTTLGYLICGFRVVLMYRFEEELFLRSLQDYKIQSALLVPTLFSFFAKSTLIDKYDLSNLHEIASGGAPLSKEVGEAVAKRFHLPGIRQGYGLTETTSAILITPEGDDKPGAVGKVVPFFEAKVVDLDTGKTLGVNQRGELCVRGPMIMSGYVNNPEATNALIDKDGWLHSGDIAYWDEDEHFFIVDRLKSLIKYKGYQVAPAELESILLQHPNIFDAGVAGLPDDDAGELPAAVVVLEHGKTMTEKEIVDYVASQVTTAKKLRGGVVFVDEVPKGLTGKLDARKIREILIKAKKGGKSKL
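System: Luciferase/luciferin detection reagent, cell-free biochemical luciferase assay | Medium: PBS buffer for ATP | Dosing: Test compounds dosed from 2 mM stocks in 100% DMSO | Timing: 10 min at ambient temperature | Signal: Luminescence measurement of luciferase light output | Evaluation: Luciferase activation, seen as luminescence increase over controls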
FLuc inh counter – counter-screen for luciferase assay inhibitors: firefly luciferase inhibition | ATPLite firefly luciferase biochemical luminescence, 10 min | AID 1006 | P08659 | actives 1.5% (n = 200,000) | inhibition, % at 10 µM;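 active = inhibition above about 50% when tested at 10 µM, limit read from the data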
STAT3 blocker – STAT3 signaling inhibition | U3A cells, IL-6 STAT3-luciferase reporter, luminescence; host cell line lacks STAT1 | actives 0.89% (n = 190,000) | inhibition, % at 5.5 µM | AID 862;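 active = inhibition above the mean inhibition across all screened compounds plus 3 SD, cut at about 44% in these data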;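 note: 0% = DMSO only wells and 100% = 100 µM nifuroxazide control wells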
C8 TRAIL sens – sensitizes caspase-8 expressing cells to TRAIL; actives 1% (n = 360,000); AID 624354; NB7+C8 cells + TRAIL, ATPlite viability luminescence; inhibition (viability loss, TRAIL sensitization), % at 10 µM;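 active = compounds causing at least 50% loss of cell viability in the single-dose screen, relative to plate controls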
PPC-1+TRAIL kill – kills PPC-1 cancer cells in the presence of TRAIL; PPC-1 cells + TRAIL, ATPLite viability luminescence; cell killing (% activity), % at 4 µM or 5 µM; actives 0.41% (n = 220,000);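 active = cell killing above 50% in the first pass at 4 µM, then a duplicate retest at 5 µM averaging 50% or more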;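 note: plate controls were cells with TRAIL plus DMSO for no effect and medium-only wells lacking cells for full effect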
PPC1 cytotox – PPC-1 cell cytotoxicity; actives 50% (n = 1,200); PPC-1 viability, ATPlite luminescence, overnight; cytotoxicity, % at 5 µM; shares compounds with PPC-1+TRAIL kill;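 active = reconfirmed compounds whose average cytotoxicity reaches 50% or more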;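 note: 0% = DMSO-treated cells and 100% = wells holding medium but no cells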
HSP90 inh confirm – confirmation of HSP90 inhibitors. shares compounds with HSP90 refold inh. rabbit reticulocyte lysate, luciferase refolding luminescence, 3 h. inhibition, % at 5.9 µM. actives 64% (n = 2,300). AID 1846; in the data active = inhibition above about 18%;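 note: 0% = vehicle wells and 100% = reference inhibitor wells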
luciferase ctr – firefly luciferase inhibition, HSP90 counter-screen; shares compounds with HSP90 refold inh; purified native firefly luciferase, luminescence; inhibition, % at 5.9 µM; actives 48% (n = 2,300);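 active = inhibition above the mean inhibition of all tested sample wells plus 3 SD, cut at about 10% in these data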;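 note: 0% = DMSO with luciferase and 100% = wells lacking luciferase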
* marks the source's active call; other numbers are inactive results; · = not tested or not shown. Hits are enriched below; roughly 2.2% of the tested compounds scored in any of these assays.

SMILES	HSP90 refold inh	FLuc act counter	FLuc inh counter	STAT3 blocker	C8 TRAIL sens	PPC-1+TRAIL kill	PPC1 cytotox	HSP90 inh confirm	luciferase ctr
Cc1csc(NC(=O)c2cc3c(s2)CCCCC3)n1	61*	0.1	95*	97*	91*	85*	82*	79*	77*
CCCCOc1ccc(-c2cc(C(=O)NNC(=S)NCC)c3ccccc3n2)cc1	30*	0.1	94*	87*	87*	90*	90*	52*	-2
CCN(CC(=O)Nc1ccc2c(c1)OCCO2)C(=O)C(C)Oc1ccc(Cl)cc1 (stereo unspecified)	·	·	·	·	-11	·	·	·	·
COc1ccc(S(=O)(=O)Nc2ncccc2C)c2ccccc12	4	·	·	·	2	·	·	·	·
C/C(=N\Nc1nc2ccccc2[nH]1)c1ccc(N2CCOCC2)cc1	19*	0.1	94*	21	73*	71*	71*	1	-12
Clc1ccc(/C=C/c2nc3ccccc3[nH]2)c(Cl)c1	44*	0	96*	87*	87*	94*	95*	77*	72*
Cn1c(CNc2ccccc2)nc2ccccc21	3	0.7	26	-12	-1	23	·	·	·
O=C(/C=C/Nc1ccccc1Br)c1ccccn1	87*	0	97*	109*	93*	92*	93*	98*	94*
CCCCC[C@H](C)N1C[C@@H](COCc2ccccc2)Oc2cc(N3CCC[C@H]3C(N)=O)ccc2S1(=O)=O	·	·	·	·	11	·	·	·	·
Cc1ccc(C(=O)CN2C(=O)c3ccccc3S2(=O)=O)cc1	24*	·	·	·	29	45	46	57*	-9
O=C(Nc1ccc(N2CCCCC2)cc1)c1ccccn1	92*	0	97*	110*	93*	97*	96*	93*	89*
CC(C)N1CCc2c(sc(NC(=O)c3nc4ccccc4s3)c2C(N)=O)C1	6	1	0	29	7	20	·	·	·
CC1CCCN(c2ccc3nc4ccccc4c(=O)n3n2)C1 (stereo unspecified)	36*	0.1	94*	76*	78*	83*	83*	60*	38*
CCc1cc(C(=O)Nc2ccc(OC)nc2)sc1C	·	·	·	·	27	·	·	·	·
O=C(/C=C/c1cccs1)c1ccc(N2CCOCC2)cc1	31*	0	96*	21	76*	64*	65*	58*	69*
O=C(COC(=O)c1ccc(F)c(S(=O)(=O)N2CCOCC2)c1)Nc1ccc2c(c1)OCO2	·	·	·	·	0	·	·	·	·
Nc1ccc(-c2nc3cc(N)ccc3s2)cc1	25*	0.1	89*	22	60*	48	54*	47*	39*
COc1cc(N=Nc2c(O)c3ccccc3[nH]c2=O)c(OC)cc1N=Nc1ccccc1	11	·	·	·	-3	-23	·	2	-14
COc1cccc(CNc2cccc3cccnc23)c1O	20*	0.9	6	-9	5	-2	9	-11	-30
CCOc1ccc(N2C(=O)/C(=C/c3ccccn3)SC2=S)cc1	-2	·	·	·	·	-28	·	·	·
Cc1nnc(SCc2cnc(-c3ccc(C(C)C)cc3)s2)n1C	38*	0	95*	65*	88*	91*	91*	50*	41*
Cc1ccc(CNc2nc3ccccc3s2)s1	36*	0.1	90*	75*	78*	75*	75*	68*	61*
CN(C)S(=O)(=O)c1ccc(C(=O)Nc2cccc(C(=O)O)c2)cc1	3	1	2	10	2	6	-7	·	·
CCC(C)c1ccc(OCc2ccc(C(=O)OC)o2)cc1 (stereo unspecified)	26*	·	·	·	-3	-5	·	65*	-22
COc1ccc(-n2cnnc2SCC(=O)c2cc(C)n(Cc3cccs3)c2C)cc1	1	1	-2	9	9	3	2	·	·
SMILES	HSP90 refold inh	FLuc act counter	FLuc inh counter	STAT3 blocker	C8 TRAIL sens	PPC-1+TRAIL kill	PPC1 cytotox	HSP90 inh confirm	luciferase ctr
C/C(=N\NC(=O)c1n[nH]c2c1CCC2)c1cccs1	33*	·	·	·	80*	68*	67*	84*	72*
Cc1cnc(NC(=O)c2cc3c(s2)CCCC3)s1	43*	0.1	93*	74*	92*	72*	70*	66*	64*
COc1ccc2c(C)nc(Nc3nc(-c4ccccc4)cc(=O)[nH]3)nc2c1	2	·	·	·	41	42	44	·	·
COc1ccc(NC(=O)CN2CCN(CC(=O)Nc3cc(OC)cc(OC)c3)CC2)cc1	·	1	2	·	5	-2	4	·	·
Cc1ccc(C(=O)n2c(N)nc3ccccc32)cc1	60*	0	97*	103*	95*	92*	93*	89*	83*
Cc1csc(SCC(=O)NC(=O)NCCC(C)C)n1	2	1.1	-8	13	0	-2	·	·	·
COc1ccc(NC(=O)Nc2cccc3[nH]c([C@@H]4O[C@H](CO)[C@@H](O)[C@H](O)[C@H]4O)nc23)cc1OC1CCCC1	·	·	·	·	-4	·	·	·	·
COc1cc(SC)ccc1C(=O)Nc1ccc(Cl)cn1	26*	0.1	94*	100*	90*	87*	87*	90*	84*
CCOC(CCn1ccc(O)c(Cc2ccc(Cl)cc2)c1=O)OCC	-2	·	·	·	-9	·	·	·	·
Clc1ccc(/C=C/c2nc3ccccc3[nH]2)cc1	35*	0	96*	94*	88*	87*	86*	69*	63*
N/C(=N\OC(=O)c1ccc2ccccc2c1)c1ccccn1	66*	0.1	90*	76*	71*	53*	59*	59*	79*
O=C(NC(=O)c1ccccc1O)c1ccc(C(F)(F)F)cc1	0	·	·	·	38	20	·	·	·
c1ccc(-c2nc3cc4ccccc4cc3[nH]2)nc1	26*	0	95*	86*	86*	89*	90*	72*	66*
Cc1ccc(-n2nnc(-c3nccs3)n2)cc1	76*	0	96*	·	87*	82*	82*	85*	81*
O=C(Nc1ccc2c(c1)OCCO2)c1ccccn1	25*	0.1	93*	70*	75*	43	53*	67*	53*
COc1ccc(CNC(=O)[C@H](C)NC(=O)N2CCn3c2nc2ccccc23)cc1	-1	·	·	·	-5	·	·	·	·
O=C(O)c1ccccc1NC(=O)c1cc2ccccc2oc1=O	23*	·	·	·	4	·	·	2	-6
COc1ccc2sc(NC(=O)c3ccco3)nc2c1	56*	0.1	88*	84*	68*	53*	59*	60*	48*
CC(C)OCCCNC(=O)COc1ccc2oc3c(c2c1)CCCC3	6	·	·	·	-9	·	·	·	·
CCn1cnc2cc(NCc3nc4ccccc4n3Cc3ccccc3)ccc21	48*	0.7	31	-5	12	6	·	47*	40*

High-throughput results (PubChem)
